Measured values from ChEMBL document CHEMBL1828509, “Synthesis, pharmacological evaluation and docking studies of coumarin derivatives” (2011).

Columns and labels:
Assay type in all cases: functional
Bacillus subtilis [1] = assay: Antimicrobial activity against Bacillus subtilis MTCC 1789 at 10 ug/ml; conditions: read-out: IZ
Bacillus subtilis [2] = assay: Antimicrobial activity against Bacillus subtilis MTCC 1789 at 25 ug/ml; conditions: read-out: IZ
Rattus norvegicus [3] = assay: Antiinflammatory activity in Wistar albino rat assessed as inhibition of carrageenan-induced paw edema at 20 mg/kg, po administered 30 mins before carrageenan challenge measured after 2 hrs by plethysmograph
Procedure, shortened: (§1)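 Male Wistar albino rats (150–200 g), six per group, dosed orally with 20 mg/kg suspension; control got 0.1 ml of 1% gum acacia suspension orally. After 30 min, 0.1 ml of 1% carrageenan in normal saline injected sub-plantar into the right hind paw. Paw volume measured by plethysmograph at 0, 1, 2, 3 and 4 h; percent edema inhibition versus control at matching time.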

Escherichia coli [4] = assay: Antimicrobial activity against Escherichia coli MTCC 4315 at 50 ug/ml; conditions: read-out: IZ
Bacillus subtilis [5] = assay: Antimicrobial activity against Bacillus subtilis MTCC 1789 at 50 ug/ml; conditions: read-out: IZ
Rattus norvegicus [6] = assay: Antiinflammatory activity in Wistar albino rat assessed as inhibition of carrageenan-induced paw edema at 20 mg/kg, po administered 30 mins before carrageenan challenge measured after 4 hrs by plethysmograph; procedure, shortened: as §1
Rattus norvegicus [7] = assay: Antiinflammatory activity in Wistar albino rat assessed as inhibition of carrageenan-induced paw edema at 20 mg/kg, po administered 30 mins before carrageenan challenge measured after 3 hrs by plethysmograph; procedure, shortened: as §1
Rattus norvegicus [8] = assay: Antiinflammatory activity in Wistar albino rat assessed as inhibition of carrageenan-induced paw edema at 20 mg/kg, po administered 30 mins before carrageenan challenge measured after 1 hr by plethysmograph; procedure, shortened: as §1
Mus musculus = assay: Analgesic activity in mouse assessed as inhibition of acetic acid-induced writhing administered 30 mins before acetic acid challenge measured after 30 mins relative to control; parameters: concentration or dose not given beside the values
Procedure, shortened: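 Groups of six mice (20–30 g, both sexes, pregnant females excluded) dosed with test compound; 30 min later 0.25 ml/mouse of 0.5% acetic acid given i.p. Writhes counted over the next 30 min. Mean writhes per group ± SE; percent decrease versus untreated control mice.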

Aspergillus niger [9] = assay: Antifungal activity against Aspergillus niger MTCC 282 at 25 ug/ml; conditions: read-out: IZ
Escherichia coli [10] = assay: Antimicrobial activity against Escherichia coli MTCC 4315 at 25 ug/ml; conditions: read-out: IZ
Aspergillus niger [11] = assay: Antifungal activity against Aspergillus niger MTCC 282 at 10 ug/ml; conditions: read-out: IZ
Candida albicans [12] = assay: Antifungal activity against Candida albicans MTCC 183 at 25 ug/ml; conditions: read-out: IZ
Escherichia coli [13] = assay: Antimicrobial activity against Escherichia coli MTCC 4315 at 10 ug/ml; conditions: read-out: IZ
Aspergillus niger [14] = assay: Antifungal activity against Aspergillus niger MTCC 282 at 50 ug/ml; conditions: read-out: IZ
Candida albicans [15] = assay: Antifungal activity against Candida albicans MTCC 183 at 10 ug/ml; conditions: read-out: IZ
Candida albicans [16] = assay: Antifungal activity against Candida albicans MTCC 183 at 50 ug/ml; conditions: read-out: IZ

SMILES | zone of inhibition at 10 µg/mL (Bacillus subtilis [1]) [mm] | zone of inhibition at 25 µg/mL (Bacillus subtilis [2]) [mm] | inhibition in vivo at 20 mg/kg (Rattus norvegicus [3]) [%] | zone of inhibition at 50 µg/mL (Escherichia coli [4]) [mm] | zone of inhibition at 50 µg/mL (Bacillus subtilis [5]) [mm] | inhibition in vivo at 20 mg/kg (Rattus norvegicus [6]) [%] | inhibition in vivo at 20 mg/kg (Rattus norvegicus [7]) [%] | inhibition in vivo at 20 mg/kg (Rattus norvegicus [8]) [%] | Activity (Mus musculus) [%] | zone of inhibition at 25 µg/mL (Aspergillus niger [9]) [mm] | zone of inhibition at 25 µg/mL (Escherichia coli [10]) [mm] | zone of inhibition at 10 µg/mL (Aspergillus niger [11]) [mm] | zone of inhibition at 25 µg/mL (Candida albicans [12]) [mm] | zone of inhibition at 10 µg/mL (Escherichia coli [13]) [mm] | zone of inhibition at 50 µg/mL (Aspergillus niger [14]) [mm] | zone of inhibition at 10 µg/mL (Candida albicans [15]) [mm] | zone of inhibition at 50 µg/mL (Candida albicans [16]) [mm]
Cc1cc(=O)oc2cc(OC(=O)CNc3ccccc3)ccc12 | 10.4 | 11.8 | 29.4 | 10.4 | 12.6 | 13.7 | 30.8 | 10.7 | 24 | 10.2 | – | – | – | – | – | – | –
Cc1cc(=O)oc2cc(OC(=O)CNc3ccccc3[N+](=O)[O-])ccc12 | 11.2 | 12.4 | 16.6 | – | 13.7 | 15.2 | 15.9 | 21.4 | 28 | – | 10.1 | 10.1 | 10.4 | – | – | – | –
Cc1cc(=O)oc2cc(OC(=O)CNc3cccc([N+](=O)[O-])c3)ccc12 | – | 11.2 | 30.7 | 11.1 | 13.4 | 32.2 | 34 | 28.5 | 13 | 10.5 | 11.3 | – | – | 10.3 | 11.4 | 10.5 | –
Cc1cc(=O)oc2cc(OC(=O)CNc3ccc([N+](=O)[O-])cc3)ccc12 | 10.2 | 12.1 | 17.9 | 16.9 | 13.4 | 23.7 | 20.2 | 12.5 | 28 | – | 14.2 | – | 10.2 | 12.2 | 10.2 | – | 11.4
Cc1cc(=O)oc2cc(OC(=O)CNc3ccccc3Cl)ccc12 | – | – | 11.5 | 12.6 | – | 23.7 | 12.8 | 21.4 | 21 | 10.2 | 10.8 | – | – | – | 12.4 | – | 10.4
Cc1cc(=O)oc2cc(OC(=O)CNc3ccc(Cl)cc3)ccc12 | – | – | 23 | 12.6 | 12.3 | 16.1 | 15.9 | 10.7 | 11 | 10.2 | 10.8 | – | 12.2 | – | 12.1 | 10.6 | 13.4
COc1ccccc1NCC(=O)Oc1ccc2c(C)cc(=O)oc2c1 | 10.2 | 11.4 | 15.3 | 10.2 | – | 19.4 | 26.6 | 10.7 | 28 | – | – | 10.4 | – | – | 12.4 | – | 12.4
COc1ccc(NCC(=O)Oc2ccc3c(C)cc(=O)oc3c2)cc1 | 11.2 | 13.3 | 33.3 | – | 14.4 | 28.8 | 37.2 | 30.3 | 17 | 13.2 | 11.2 | – | 12.4 | 10.5 | 14.1 | 10.2 | 13.2
Cc1ccccc1NCC(=O)Oc1ccc2c(C)cc(=O)oc2c1 | – | – | 15.3 | – | 11.6 | 19.4 | 17 | 12.5 | 23 | 12.4 | 10.5 | 10.6 | – | – | 13.1 | – | 12.2
